Assay [1] has as its system Mus musculus. The assay is described as follows: Antiobesity activity in ddY mouse assessed as inhibition of AgRP mRNA level in hypothalamus at 50 mg/kg, po for 4 days relative to control. The assay is classed as functional. In short, it runs like this:
(§1)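 Male ddY mice dosed po once daily at 15:00–17:00 for 4 d. Hypothalamus dissected 1 h after final dose, held in RNAlater, total RNA extracted. NPY and AgRP mRNA quantified by SYBR qPCR (40 cycles, annealing 58 °C) by relative quantification normalised to β-actin and expressed as ratio to control; n = 6, mean ± SEM.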

The test system of assay [2] is Mus musculus. The assay is described as follows: Antiobesity activity in ddY mouse assessed as inhibition of AgRP mRNA level in hypothalamus at 25 mg/kg, po for 4 days relative to control. The assay is classed as functional. In short, it runs like this:
as §1

The subject of assay [3] is Mus musculus. Nature of the assay: Antiobesity activity in ddY mouse assessed as inhibition of neuropeptide Y mRNA level in hypothalamus at 25 mg/kg, po for 4 days relative to control. The assay is classed as functional. In short, it runs like this: as §1
Assay [4] deals with Mus musculus. Nature of the assay: Antiobesity activity in ddY mouse assessed as food intake at 50 mg/kg, po measured upto 3 days (RVb = 15.2 g). The assay is classed as functional.
Assay [5] has as its system Mus musculus. Nature of the assay: Antiobesity activity in capsaicin treated ddY mouse assessed as gastric emptying at 25 mg/kg, po measured for 30 mins by Phenol red method (RVb = 87.7 +/- 2.3 %). The assay is classed as functional, Stomach.
Assay [6] deals with Mus musculus. Nature of the assay: Antiobesity activity in ddY mouse assessed as gastric emptying at 50 mg/kg, po measured for 30 mins by Phenol red method (RVb = 90.4 +/- 1.2 %). The assay is classed as functional, Stomach.
The test system of assay [7] is Mus musculus. Nature of the assay: Antiobesity activity in ddY mouse assessed as gastric emptying at 25 mg/kg, po measured for 30 mins by Phenol red method (RVb = 90.4 +/- 1.2 %). The assay is classed as functional, Stomach.
Assay [8] has as its system Mus musculus. The assay is described as follows: Antiobesity activity in capsaicin-treated ddY mouse assessed as reduction in food intake at 50 mg/kg, po for 3 days. Also noted: dose 50 mg/kg. The assay is classed as functional, organism-based.
In assay [9] the test system is Mus musculus. The assay is described as follows: Antiobesity activity in ddY mouse assessed as inhibition of neuropeptide Y mRNA level in hypothalamus at 50 mg/kg, po for 4 days relative to control. The assay is classed as functional. In short, it runs like this:
as §1

In assay [10] the test system is Mus musculus. Nature of the assay: Antiobesity activity in capsaicin treated ddY mouse assessed as inhibition of gastric emptying at 50 mg/kg, po measured for 30 mins by Phenol red method (RVb = 87.7 +/- 2.3 %). The assay is classed as functional, Stomach. Also noted: scale not given: the % may be the effect or the level left.
Assay [11] relates to Mus musculus. The assay is described as follows: Antiobesity activity in ddY mouse assessed as inhibition of food intake at 50 mg/kg, po. The assay is classed as functional, organism-based. On the set-up: dose 50 mg/kg.
Assay [12] has as its system Ileum. The assay is described as follows: Induction of 5-HT release from ddY mouse ileum assessed per gram of tissue at 100 µM after 20 mins by HPLC (RVb = 11.2 +/- 1.3 ng/g tissue).
Assay [13] relates to Ileum. The assay is described as follows: Induction of 5-HT release from ddY mouse ileum assessed per gram of tissue at 1000 µM after 20 mins by HPLC (RVb = 11.2 +/- 1.3 ng/g tissue).
Assay [14] deals with Ileum. The assay is described as follows: Induction of 5-HT release from ddY mouse ileum assessed as remaining 5-HT per gram of tissue at 100 uM after 20 mins by HPLC (RVb = 68.8 +/- 12.4 ng/g tissue).
The subject of assay [15] is Ileum. The assay is described as follows: Induction of 5-HT release from ddY mouse ileum assessed as remaining 5-HT per gram of tissue at 1000 µM after 20 mins by HPLC (RVb = 68.8 +/- 12.4 ng/g tissue).
The subject of assay [16] is Ileum. The assay is described as follows: Induction of 5-HT release from ddY mouse ileum assessed as remaining 5-HT per mg of protein at 100 µM after 20 mins by HPLC (RVb = 0.861 +/- 0.164 ng/mg protein).
In assay [17] the test system is Ileum. Nature of the assay: Induction of 5-HT release from ddY mouse ileum assessed as remaining 5-HT per mg of protein at 1000 µM after 20 mins by HPLC (RVb = 0.861 +/- 0.164 ng/mg protein).
Assay [18] relates to Mus musculus. Nature of the assay: Antiobesity activity in capsaicin treated ddY mouse assessed as gastric emptying at 50 mg/kg, po measured for 30 mins by Phenol red method (RVb = 85.8 +/- 2 %). The assay is classed as functional, Stomach.
For assay [19], the system named is Mus musculus. The assay is described as follows: Antiobesity activity in capsaicin-treated ddY mouse assessed as gastric emptying at 25 mg/kg, po measured for 30 mins by Phenol red method (RVb = 85.8 +/- 2 %). The assay is classed as functional, Stomach.
Assay [20] deals with Mus musculus. Nature of the assay: Antiobesity activity in ddY mouse assessed as gastric emptying at 50 mg/kg, po measured for 30 mins by Phenol red method (RVb = 86.6 +/- 1.8 %). The assay is classed as functional, Stomach.
The subject of assay [21] is Mus musculus. The assay is described as follows: Antiobesity activity in ddY mouse assessed as gastric emptying at 25 mg/kg, po measured for 30 mins by Phenol red method (RVb = 86.6 +/- 1.8 %). The assay is classed as functional, Stomach.

This is an account of results in ChEMBL document CHEMBL1833879, “Anti-obesity effects of the methanolic extract and chakasaponins from the flower buds of Camellia sinensis in mice” (2011).

Activity calls are given as the source filed them. No cut-off for these calls is given here.

Take `CC1(C)C[C@H]2C3=CC[C@@H]4[C@@]5(C)CC[C@H](O[C@@H]6O[C@H](C(=O)O)[C@@H](O)[C@H](O[C@@H]7OC[C@H](O)[C@H](O)[C@H]7O[C@@H]7OC[C@@H](O)[C@H](O)[C@H]7O)[C@H]6O[C@@H]6O[C@H](CO)[C@H](O)[C@H](O)[C@H]6O)C(C)(C)[C@@H]5CC[C@@]4(C)[C@]3(C)[C@@H](O)[C@@H](O)[C@@]2(CO)[C@@H](O)[C@@H]1O`: the inhibition result in the assay with Mus musculus [1], with Mus musculus [2] and in the assay with Mus musculus [3] was “inactive” in each case.
Regarding `C/C=C(\C)C(=O)O[C@H]1[C@H](OC(C)=O)[C@]2(CO)[C@H](O)[C@H](O)[C@]3(C)C(=CC[C@@H]4[C@@]5(C)CC[C@H](O[C@@H]6O[C@H](C(=O)O)[C@@H](O)[C@H](O[C@@H]7OC[C@H](O)[C@H](O)[C@H]7O[C@@H]7OC[C@@H](O)[C@H](O)[C@H]7O)[C@H]6O[C@@H]6O[C@H](CO)[C@H](O)[C@H](O)[C@H]6O)C(C)(C)[C@@H]5CC[C@]43C)[C@@H]2CC1(C)C` [CHAKASAPONIN III], in the assay with Mus musculus [4], the Activity worked out at 12.6 g.
For the compound `C/C=C(\C)C(=O)O[C@H]1[C@H](OC(=O)/C(C)=C/C)[C@]2(CO)[C@H](O)[C@H](O)[C@]3(C)C(=CC[C@@H]4[C@@]5(C)CC[C@H](O[C@@H]6O[C@H](C(=O)O)[C@@H](O)[C@H](O[C@@H]7OC[C@H](O)[C@H](O)[C@H]7O[C@@H]7OC[C@@H](O)[C@H](O)[C@H]7O)[C@H]6O[C@@H]6O[C@H](CO)[C@H](O)[C@H](O)[C@H]6O)C(C)(C)[C@@H]5CC[C@]43C)[C@@H]2CC1(C)C` [CHAKASAPONIN II], the Activity in the assay with Mus musculus [5] is 81.4%; in the assay on Mus musculus [6], 57.6%; in the assay with Mus musculus [7] it was 77.9%; with Mus musculus [10], 67.1%; in the assay on Ileum [12], 15.6 ng/g; in the assay on Ileum [13], 28.3 ng/g. Moreover, the Activity with Ileum [14] is 50.8 ng/g; with Ileum [15], 31.6 ng/g; in the assay on Ileum [16] it was 0.659 ng/mg; in the assay with Ileum [17], 0.396 ng/mg. The outcome in the assay with Mus musculus [8] was Active. Further, the “fold change (FC)” value with Mus musculus [1] is on record as 1.03; with Mus musculus [2] it was 1.08; with Mus musculus [9], 0.63; with Mus musculus [3], 1.09. Further, in the assay on Mus musculus [11], the inhibition entry is “Active”.
`C/C=C(\C)C(=O)O[C@H]1[C@H](OC(C)=O)[C@]2(CO)[C@H](O)C[C@]3(C)C(=CC[C@@H]4[C@@]5(C)CC[C@H](O[C@@H]6O[C@H](C(=O)O)[C@@H](O)[C@H](O[C@@H]7OC[C@H](O)[C@H](O)[C@H]7O[C@@H]7OC[C@@H](O)[C@H](O)[C@H]7O)[C@H]6O[C@@H]6O[C@H](CO)[C@H](O)[C@H](O)[C@H]6O)C(C)(C)[C@@H]5CC[C@]43C)[C@@H]2CC1(C)C` [CHAKASAPONINS I]: the Activity is 68% in the assay with Mus musculus [18]; 79.2% in the assay on Mus musculus [19]; 55.7% in the assay with Mus musculus [20]; 76.4% with Mus musculus [21]; 10.5 g in the assay with Mus musculus [4].
